This passage reports MIC results from ChEMBL document CHEMBL1149761, “New triazole and triazolothiadiazine derivatives as possible antimicrobial agents” (2008).

Values after ≈ are worked out from the molar mass of the structure shown.

One experiment concerns Salmonella typhimurium. The experiment can be described thus: Antibacterial activity against Salmonella Typhimurium NRRL B-4420 by microdilution broth susceptibility assay. The class given is functional, Salmonella enterica subsp. enterica serovar Typhimurium. The following applies: Salmonella enterica.
The test system of another experiment is Micrococcus luteus. The experiment can be described thus: Antibacterial activity against Micrococcus luteus NRLL B-4375 by microdilution broth susceptibility assay. The class given is functional.
Another experiment has as its system Staphylococcus aureus. The experiment can be described thus: Antibacterial activity against Staphylococcus aureus NRRL B-767 by microdilution broth susceptibility assay. The class given is functional.
The next experiment concerns Escherichia coli. The experiment can be described thus: Antibacterial activity against Escherichia coli NRRL B-3704 by microdilution broth susceptibility assay. The class given is functional.
The subject of the next experiment is Bacillus cereus. In words: Antibacterial activity against Bacillus cereus NRRL B-3711 by microdilution broth susceptibility assay. The class given is functional.
A further experiment deals with Proteus vulgaris. In words: Antibacterial activity against Proteus vulgaris NRRL B-123 by microdilution broth susceptibility assay. The class given is functional.
The test system of another experiment is Nakaseomyces glabratus. The experiment can be described thus: Antifungal activity against Candida glabrata isolate by broth dilution antifungal susceptibility test. In kind it is functional. Summed up:
(§1)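 Clinical Candida isolates obtained from Osmangazi University, Faculty of Medicine. Tested by the microbroth dilution method alongside bacterial strains.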

The next experiment concerns Candida albicans. The experiment can be described thus: Antifungal activity against Candida albicans isolate by broth dilution antifungal susceptibility test. The class given is functional. In outline:
as §1

As to `Cc1ccc(C2=Nn3c(Cc4c[nH]c5ccccc45)nnc3SC2)cc1`, the minimum inhibitory concentration (MIC) in the experiment on Salmonella typhimurium worked out at 62.5 µg/mL (≈ 174 µM); in the experiment with Micrococcus luteus, 62.5 µg/mL (≈ 174 µM); against Staphylococcus aureus it was 125 µg/mL (≈ 348 µM); against Escherichia coli, 125 µg/mL (≈ 348 µM); against Bacillus cereus it was 250 µg/mL (≈ 695 µM); against Proteus vulgaris it was 125 µg/mL (≈ 348 µM). Besides, the MIC with Nakaseomyces glabratus is 62.5 µg/mL (≈ 174 µM); against Candida albicans, 250 µg/mL (≈ 695 µM).

On to `O=[N+]([O-])c1ccc(C2=Nn3c(Cc4c[nH]c5ccccc45)nnc3SC2)cc1`, for which the minimal inhibitory concentration (MIC) in the experiment on Salmonella typhimurium came out at 250 µg/mL (≈ 640 µM); with Micrococcus luteus, 125 µg/mL (≈ 320 µM); in the experiment on Staphylococcus aureus it was 125 µg/mL (≈ 320 µM); with Escherichia coli, 125 µg/mL (≈ 320 µM); against Bacillus cereus, 250 µg/mL (≈ 640 µM); with Proteus vulgaris it was 125 µg/mL (≈ 320 µM). Besides, the minimal inhibitory concentration (MIC) against Nakaseomyces glabratus and in the experiment on Candida albicans was 125 µg/mL (≈ 320 µM) throughout.

For `c1ccc(C2=Nn3c(Cc4c[nH]c5ccccc45)nnc3SC2)cc1`, the MIC in the experiment on Salmonella typhimurium came to 62.5 µg/mL (≈ 181 µM); against Micrococcus luteus, 62.5 µg/mL (≈ 181 µM); in the experiment on Staphylococcus aureus, 62.5 µg/mL (≈ 181 µM); in the experiment on Escherichia coli, 250 µg/mL (≈ 724 µM); with Bacillus cereus it was 125 µg/mL (≈ 362 µM); against Proteus vulgaris, 62.5 µg/mL (≈ 181 µM). Also, the MIC against Nakaseomyces glabratus and against Candida albicans was 125 µg/mL (≈ 362 µM) in each case.

Regarding `S=c1[nH]nc(Cc2c[nH]c3ccccc23)n1/N=C/c1ccccc1`, the MIC was 62.5 µg/mL (≈ 187 µM) against Salmonella typhimurium; 250 µg/mL (≈ 750 µM) against Micrococcus luteus; 125 µg/mL (≈ 375 µM) in the experiment with Staphylococcus aureus; 125 µg/mL (≈ 375 µM) against Escherichia coli; 250 µg/mL (≈ 750 µM) in the experiment with Bacillus cereus; 62.5 µg/mL (≈ 187 µM) in the experiment on Proteus vulgaris. Further, the MIC against Nakaseomyces glabratus and in the experiment on Candida albicans was 125 µg/mL (≈ 375 µM) each time.

On to `Clc1ccc(C2=Nn3c(Cc4c[nH]c5ccccc45)nnc3SC2)cc1`, for which the minimum inhibitory concentration (MIC) amounted to 125 µg/mL (≈ 329 µM) with Salmonella typhimurium; 62.5 µg/mL (≈ 165 µM) in the experiment with Micrococcus luteus; 125 µg/mL (≈ 329 µM) in the experiment with Staphylococcus aureus; 125 µg/mL (≈ 329 µM) against Escherichia coli; 125 µg/mL (≈ 329 µM) against Bacillus cereus; 250 µg/mL (≈ 658 µM) against Proteus vulgaris. Also, the MIC against Nakaseomyces glabratus amounted to 250 µg/mL (≈ 658 µM); in the experiment with Candida albicans, 125 µg/mL (≈ 329 µM).

In the case of `Cc1ccc(/C=N/n2c(Cc3c[nH]c4ccccc34)n[nH]c2=S)cc1`, the minimum inhibitory concentration (MIC) came to 125 µg/mL (≈ 360 µM) against Salmonella typhimurium; 62.5 µg/mL (≈ 180 µM) against Micrococcus luteus; 125 µg/mL (≈ 360 µM) against Staphylococcus aureus; 250 µg/mL (≈ 720 µM) in the experiment on Escherichia coli; 125 µg/mL (≈ 360 µM) in the experiment with Bacillus cereus; 62.5 µg/mL (≈ 180 µM) in the experiment on Proteus vulgaris. In addition, the MIC in the experiment with Nakaseomyces glabratus stood at 125 µg/mL (≈ 360 µM); in the experiment on Candida albicans, 250 µg/mL (≈ 720 µM).

For the compound `CN(C)c1ccc(/C=N/n2c(Cc3c[nH]c4ccccc34)n[nH]c2=S)cc1`, the MIC came out at 62.5 µg/mL (≈ 166 µM) in the experiment on Salmonella typhimurium; 125 µg/mL (≈ 332 µM) in the experiment on Micrococcus luteus; 250 µg/mL (≈ 664 µM) against Staphylococcus aureus; 125 µg/mL (≈ 332 µM) in the experiment on Escherichia coli; 125 µg/mL (≈ 332 µM) with Bacillus cereus; 125 µg/mL (≈ 332 µM) in the experiment on Proteus vulgaris. Moreover, the minimal inhibitory concentration (MIC) against Nakaseomyces glabratus and in the experiment on Candida albicans was 250 µg/mL (≈ 664 µM) in each case.

For the compound `CN(C)c1ccc(C2=Nn3c(Cc4c[nH]c5ccccc45)nnc3SC2)cc1`, the MIC with Salmonella typhimurium amounted to 12.5 µg/mL (≈ 32.2 µM); in the experiment with Micrococcus luteus it was 62.5 µg/mL (≈ 161 µM); with Staphylococcus aureus, 250 µg/mL (≈ 644 µM); against Escherichia coli, 125 µg/mL (≈ 322 µM); against Bacillus cereus, 125 µg/mL (≈ 322 µM); against Proteus vulgaris, 125 µg/mL (≈ 322 µM). Further, the minimum inhibitory concentration (MIC) is 250 µg/mL (≈ 644 µM) with Nakaseomyces glabratus and 125 µg/mL (≈ 322 µM) in the experiment with Candida albicans.

In the case of `O=[N+]([O-])c1ccc(/C=N/n2c(Cc3c[nH]c4ccccc34)n[nH]c2=S)cc1`, the MIC in the experiment with Salmonella typhimurium was found to be 125 µg/mL (≈ 330 µM); in the experiment with Micrococcus luteus, 125 µg/mL (≈ 330 µM); with Staphylococcus aureus, 250 µg/mL (≈ 661 µM); against Escherichia coli, 125 µg/mL (≈ 330 µM); in the experiment with Bacillus cereus, 250 µg/mL (≈ 661 µM); in the experiment on Proteus vulgaris, 125 µg/mL (≈ 330 µM). Moreover, the MIC in the experiment on Nakaseomyces glabratus and against Candida albicans was 125 µg/mL (≈ 330 µM) each time.

As to `S=c1[nH]nc(Cc2c[nH]c3ccccc23)n1/N=C/c1ccc(Cl)cc1`, the MIC in the experiment on Salmonella typhimurium amounted to 62.5 µg/mL (≈ 170 µM); against Micrococcus luteus it was 62.5 µg/mL (≈ 170 µM); with Staphylococcus aureus, 125 µg/mL (≈ 340 µM); with Escherichia coli, 125 µg/mL (≈ 340 µM); against Bacillus cereus it was 250 µg/mL (≈ 680 µM); in the experiment on Proteus vulgaris, 125 µg/mL (≈ 340 µM). The MIC in the experiment with Nakaseomyces glabratus came to 250 µg/mL (≈ 680 µM); with Candida albicans, 125 µg/mL (≈ 340 µM).

Turning to `O=C(N[C@H](CO)[C@H](O)c1ccc([N+](=O)[O-])cc1)C(Cl)Cl` [CHLORAMPHENICOL], the MIC against Salmonella typhimurium was determined as 0.97 µg/mL (≈ 3 µM); against Micrococcus luteus it was 1.95 µg/mL (≈ 6.03 µM); against Staphylococcus aureus it was 62.5 µg/mL (≈ 193 µM); in the experiment with Escherichia coli, 62.5 µg/mL (≈ 193 µM); in the experiment with Bacillus cereus, 125 µg/mL (≈ 387 µM); in the experiment with Proteus vulgaris it was 0.97 µg/mL (≈ 3 µM).

Regarding `CC(=O)N1CCN(c2ccc(OCC3COC(Cn4ccnc4)(c4ccc(Cl)cc4Cl)O3)cc2)CC1` (stereo not drawn) [KETOCONAZOLE], the MIC against Nakaseomyces glabratus and in the experiment with Candida albicans was 62.5 µg/mL (≈ 118 µM) in each case.
